The list is not random: actives were taken first. Their share in the collection is about 4.5%.
Mdm2 ligase inh = blocks human Mdm2 ubiquitin ligase activity; hit rate 0.11% among 210,000; signal enhancement, % at 5 µM; cell-based MDM2 ubiquitination luciferase reporter, 2 h; 0 = plate control, 100 = twice control, blank-subtracted;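 active = signal enhancement of 30% or more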;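 also: luminescence tracks abundance of the self-degrading MDM2-luciferase fusion protein; higher signal means inhibition of MDM2 E3 ligase activity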
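Material: stable MDM2–luciferase fusion reporter cells / Quantity: 2000 cells/well / Dosing: single 5 µM compound dose, 0.2% final DMSO / Buffer or medium: DMEM / Schedule: 4 h cell settling then 2 h compound exposure, 37 °C / Detection: luminescence with SteadyLite reagent, 15 min at room temperature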
STAT1 activator = STAT1 signaling activation; NIH 3T3 STAT1-luciferase reporter, IFN-gamma, luminescence; 100% = IFN-gamma alone, no compound; activation (% of control), % at 5.5 µM; hit rate 2.6% among 200,000;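 active = activation above the screen-wide mean activation plus 3 SD, cut at about 130% in these data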
PERK inh = blocks human PERK kinase; Q9NZJ5; hit rate 0.17% among 220,000; inhibition, % at 5.6 µM; AID 1416; CHO PERK-DD fusion, SEAP luminescence translation reporter;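 active = inhibition above the mean inhibition of all tested compounds plus 3 SD, set separately per screening campaign, cut at about 2.9% in these data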;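 also: PERK kinase domain activated by AP20187 dimerizer at 100 nM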
APP 5'UTR act = activates APP 5'UTR luciferase reporter | AID 1276 | activation, % at 2 µM | hit rate 1% among 190,000 | SH-SY5Y APP 5'UTR luciferase reporter, luminescence; zero percent = DMSO vehicle wells;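 active = activation above a set limit, based on mean plus 3 SD of controls, cut at about 140% in these data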
AHR act = activates the human aryl hydrocarbon receptor. P35869. AHR-responsive luciferase reporter cells, luminescence. activation, % at 5 µM. hit rate 2.5% among 320,000; in the data active = activation above about 47%
Target sequence (P35869 whole entry, looked up): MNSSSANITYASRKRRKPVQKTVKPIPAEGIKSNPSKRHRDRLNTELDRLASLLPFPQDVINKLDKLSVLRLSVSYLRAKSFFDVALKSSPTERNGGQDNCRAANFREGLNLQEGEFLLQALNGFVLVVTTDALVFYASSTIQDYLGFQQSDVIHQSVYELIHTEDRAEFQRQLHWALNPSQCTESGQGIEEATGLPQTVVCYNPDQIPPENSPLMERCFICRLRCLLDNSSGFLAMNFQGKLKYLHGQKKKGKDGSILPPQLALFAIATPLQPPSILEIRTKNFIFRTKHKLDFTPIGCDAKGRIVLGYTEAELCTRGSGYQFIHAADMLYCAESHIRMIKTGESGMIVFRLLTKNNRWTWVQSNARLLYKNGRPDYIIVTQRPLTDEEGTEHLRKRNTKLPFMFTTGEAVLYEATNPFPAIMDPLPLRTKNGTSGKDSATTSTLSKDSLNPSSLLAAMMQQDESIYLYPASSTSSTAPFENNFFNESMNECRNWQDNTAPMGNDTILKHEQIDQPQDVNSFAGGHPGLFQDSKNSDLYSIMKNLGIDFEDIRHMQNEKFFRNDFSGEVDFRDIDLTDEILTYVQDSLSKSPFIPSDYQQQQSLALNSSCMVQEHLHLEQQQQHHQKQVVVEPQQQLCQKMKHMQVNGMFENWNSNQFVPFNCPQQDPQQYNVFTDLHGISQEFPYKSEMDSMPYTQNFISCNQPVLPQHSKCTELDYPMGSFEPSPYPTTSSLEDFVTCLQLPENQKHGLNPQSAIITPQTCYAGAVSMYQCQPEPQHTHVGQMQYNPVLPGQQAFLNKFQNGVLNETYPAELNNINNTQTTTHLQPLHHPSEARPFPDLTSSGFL
NF-kB neuron act = raises NF-kB expression in human neuronal cells | hit rate 1.6% among 190,000 | AID 1239 | fold change at 12.5 µM | NF-kB reporter expression; stronger effect = higher value; in the data active = fold change above about 3.3
STAT1 act conf = STAT1 activation, confirmation assay; NIH 3T3 STAT1-luciferase reporter, IFN-gamma potentiation, luminescence; 100% = IFN-gamma EC80 alone, no compound; hit rate 97% among 1,200; activation (% of control), % at 5.7 µM; shares compounds with STAT1 activator;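 active = activation above a set limit carried over from the earlier primary STAT1 screen, cut at about 140% in these data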
NFkB act = NF-kappaB activation in STAT1 activator counter-screen. activation (% of control), % at 5.7 µM. shares compounds with STAT1 activator. hit rate 43% among 1,200. AID 1306. HEK293T NF-kB luciferase reporter, TNF-alpha stimulated, luminescence; 100% = TNF-alpha with vehicle only;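 active = activation above the mean of solvent-only control wells plus 3 SD, set per campaign, cut at about 130% in these data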;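 also: TNF-alpha given at a submaximal dose yielding about 80% of full reporter signal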
STAT3 act 2 = human STAT3 activation in STAT1 activator counter-screen; shares compounds with STAT1 activator; U3A cells STAT3-luciferase reporter, IL-6, luminescence; cells lack STAT1; 100 = IL-6 alone, no compound effect; activation (% of control), % at 5.7 µM; hit rate 46% among 1,200;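 active = activation above the solvent-only control well mean plus 3 SD, set per plate batch, cut at about 110% in these data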;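 also: higher means more STAT3 reporter activation so hits are non-selective activators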
Large screens that a line does not name were inactive (follow-up assays come after a bar, where shown).

COc1cc(NC(=O)c2csc3c2CCCC3)ncn1	STAT1 activator 171, NF-kB neuron act 3.3 | STAT1 act conf 193 | NFkB act inactive | STAT3 act 2 inactive
COC(=O)c1cn[nH]c1NC(=S)Nc1ccccc1C	STAT1 activator 151 | STAT1 act conf 169 | NFkB act inactive | STAT3 act 2 117
O=C(NC1CC1)C1=C[C@H](C2CCCCC2)C[C@H](OCc2ccc(CO)cc2)O1	STAT1 activator 158 (no result: Mdm2 ligase inh) | STAT1 act conf inactive | NFkB act inactive | STAT3 act 2 inactive
O=C(CCNC(=O)c1ccccc1Cl)Nc1nc(-c2ccccc2Cl)cs1	none
CC(=N/O)/C(C)=N\NC(=O)c1ccccn1	none
COCCNc1nnc(SC(C)C(=O)Nc2ccc(-c3nc4ccc(C)cc4s3)cc2)s1 (stereo unspecified)	STAT1 activator 159.8, NF-kB neuron act 4.48 | STAT1 act conf 200.4 | NFkB act inactive | STAT3 act 2 inactive
COc1ccc(NC(=O)/C(Cl)=C(/Cl)S(=O)Cc2ccc(Cl)cc2)cn1 (stereo unspecified)	Mdm2 ligase inh 39, STAT1 activator 292 (no result: AHR act) | STAT1 act conf 278 | NFkB act inactive | STAT3 act 2 inactive
COC(=O)c1ccc(N=NNc2cccc(Br)c2)cc1	STAT1 activator 151.7, NF-kB neuron act 3.32 | STAT1 act conf 224.5 | NFkB act 134.1 | STAT3 act 2 129.3
CCOCC(=O)Nc1c(C(=O)Nc2ccc3c(c2)OCCO3)oc2ccccc12	STAT1 activator 155, AHR act 65 | STAT1 act conf 160 | NFkB act 142 | STAT3 act 2 inactive
Cc1cnc(C(=O)Nc2ccc(C(C)C)cc2)cn1	STAT1 activator 159, NF-kB neuron act 4.5 | STAT1 act conf 180 | NFkB act 136 | STAT3 act 2 inactive
CS(=O)(=O)c1cnc2c(-c3ccsc3)cnn2c1N	STAT1 activator 157.3 | STAT1 act conf 171.2 | NFkB act inactive | STAT3 act 2 111.3
O=C(Nc1ccccc1)OC1CC2CC1C1CCCC21 (stereo unspecified)	STAT1 activator 162 | STAT1 act conf 175 | NFkB act 134 | STAT3 act 2 111
O=C(Cn1nnc(-c2ccccc2)n1)Nc1cccc(S(=O)(=O)N2CCOCC2)c1	none (no result: Mdm2 ligase inh, STAT1 activator, PERK inh, APP 5'UTR act, NF-kB neuron act)
CCCCNc1c([N+](=O)[O-])c(=O)n(C)c2ccccc12	none
Cc1nn(-c2ccc(C(=O)O)cc2)c(N)c1-c1ccccc1	STAT1 activator 160, NF-kB neuron act 4.9 | STAT1 act conf 200 | NFkB act 140 | STAT3 act 2 139
CCOc1ccc(C(=O)OCC(=O)N(Cc2ccccc2)Cc2ccccc2)cc1OC	none (no result: Mdm2 ligase inh, STAT1 activator, PERK inh, APP 5'UTR act, NF-kB neuron act)
COc1ccc(Cn2c(C3CC3)nc3ccc(NC(C)=O)cc3c2=O)cc1	STAT1 activator 169, APP 5'UTR act 142, NF-kB neuron act 4.3 | STAT1 act conf 213 | NFkB act 143 | STAT3 act 2 134
O=C(/C=C/Nc1ccccc1F)c1ccc(Br)cc1	STAT1 activator 182.2, APP 5'UTR act 224.2, NF-kB neuron act 8.75 | STAT1 act conf 238.7 | NFkB act inactive | STAT3 act 2 inactive
N#Cc1cccc(-c2cn(S(=O)(=O)c3ccc(Cl)cc3)nc2N)c1	none
Cn1cc(/C=N/n2cnc3sc4c(c3c2=O)CCCC4)c2ccccc21	none
O=C(O)c1nn(-c2ccccc2-c2n[nH]c(=O)[nH]c2=O)c(=O)[nH]c1=O	none (no result: Mdm2 ligase inh, STAT1 activator, APP 5'UTR act, NF-kB neuron act)
CCCOC(=O)Nc1ccc(N2CCCCC2)cc1	STAT1 activator 154, NF-kB neuron act 5.1 | STAT1 act conf 177 | NFkB act inactive | STAT3 act 2 inactive
CC(=O)Nc1ccc(NC(=O)C2CCCCN2S(=O)(=O)c2ccc(C(C)(C)C)cc2)cc1 (stereo unspecified)	none (no result: Mdm2 ligase inh, STAT1 activator, PERK inh, APP 5'UTR act, NF-kB neuron act)
Cc1cccc(C)c1NC(=O)COC(=O)/C=C/c1ccc(S(=O)(=O)N2CCOCC2)cc1	none (no result: Mdm2 ligase inh, STAT1 activator, PERK inh, APP 5'UTR act, NF-kB neuron act)
O=C1/C(=C/Nc2cccc([N+](=O)[O-])c2)CCc2ccccc21	STAT1 activator 169, APP 5'UTR act 140, NF-kB neuron act 4.5 | STAT1 act conf 212 | NFkB act 134 | STAT3 act 2 inactive
CCOc1ccccc1C(=O)OCC(=O)NCC1CCCCC1	none (no result: Mdm2 ligase inh, STAT1 activator, PERK inh, APP 5'UTR act, NF-kB neuron act)
COc1ccc(C)cc1S(=O)(=O)NC(C)C(=O)NC1CC1 (stereo unspecified)	none (no result: Mdm2 ligase inh, STAT1 activator, PERK inh, APP 5'UTR act, NF-kB neuron act)
CCC(C)c1ccc2oc(-c3ccc(NC(=O)c4ncn[nH]4)cc3)nc2c1 (stereo unspecified)	none
CCN(CC)CCN(C(=O)c1ccc2c(c1)CCCC2)c1nc2cc(OC)c(OC)cc2s1	none (no result: Mdm2 ligase inh, STAT1 activator, PERK inh, APP 5'UTR act, NF-kB neuron act)
COC(=O)c1cn[nH]c1NC(=S)Nc1ccc(C)cc1Cl	STAT1 activator 170, APP 5'UTR act 169 | STAT1 act conf 307 | NFkB act inactive | STAT3 act 2 inactive
O=C(/C=C/Nc1ccc(F)c(F)c1)c1cccs1	STAT1 activator 169, APP 5'UTR act 144, NF-kB neuron act 9.8 | STAT1 act conf 229 | NFkB act inactive | STAT3 act 2 132
CCc1cc2c(=O)c(-c3ccc4c(c3)OCCO4)coc2cc1OS(C)(=O)=O	STAT1 activator 156 | STAT1 act conf 160 | NFkB act 137 | STAT3 act 2 117
O=C(/C=C/c1ccc([N+](=O)[O-])cc1)c1cccs1	none (no result: STAT1 activator, APP 5'UTR act, NF-kB neuron act)
Cc1c(C(=O)NCCCN2CCCCC2)oc2ccc3c(c12)C(O)CC1(CCCCC1)O3 (stereo unspecified)	none (no result: Mdm2 ligase inh, STAT1 activator, PERK inh, APP 5'UTR act, NF-kB neuron act)
O=C(CCS(=O)(=O)c1ccccc1)NC12CC3CC(CC(C3)C1)C2	STAT1 activator 151.3 | STAT1 act conf 183.8 | NFkB act 133.4 | STAT3 act 2 127.8
O=Cc1cn(-c2ccccc2)nc1-c1ccc2c(c1)OCCO2	STAT1 activator 160, APP 5'UTR act 140, NF-kB neuron act 6.9 | STAT1 act conf 193 | NFkB act 134 | STAT3 act 2 inactive
CC(C)(C)c1nnc(NC(=O)c2cc(-c3ccccc3)nc3ccccc23)s1	none
N#C/C(=N\Nc1ccc(Cl)cc1)C(=N)N1CCCCCC1	STAT1 activator 158, APP 5'UTR act 236 | STAT1 act conf 305 | NFkB act 135 | STAT3 act 2 116
Cn1c(C(=O)Nc2ccc3c(c2)OCCO3)cc2sccc21	STAT1 activator 186, APP 5'UTR act 152, NF-kB neuron act 9.1 | STAT1 act conf 272 | NFkB act inactive | STAT3 act 2 inactive
O=C(COC(=O)c1cnc(Cl)c(Cl)c1)NC1CC1	none (no result: Mdm2 ligase inh, STAT1 activator, PERK inh, APP 5'UTR act, NF-kB neuron act)
N/C(=N\OC(=O)c1ccco1)c1ccc(Br)cc1	STAT1 activator 162, APP 5'UTR act 173, NF-kB neuron act 3.7 | STAT1 act conf 158 | NFkB act inactive | STAT3 act 2 inactive

High-throughput results as filed in PubChem BioAssay.
